# Fewer inactive variants are shown than the library holds.
# B1: tRNA (parent)
# chain: GUUCCGUUGGCGUAAUGGUAACGCGUCUCCCUCCUAAGGAGAAGACUGCGGGUUCGAGUCCCGUACGGAACG
# Variants of: B1
# Experiment: yeast fitness relative to wild type (ratio to wild type); higher = fitter; tRNA-Arg(CCU), competitive growth, 37 C, YPD
# Outline: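 Changes in genotype frequencies gave Darwinian fitness relative to wild type. Frequencies were read by 100-nucleotide paired-end sequencing of gene amplicons before and after pooled Saccharomyces cerevisiae strains, carrying tRNA-Arg(CCU) gene variants at the native locus, were competed in YPD at 37°C for 24 hours in six replicates. A genotype was kept only with ≥ 100 starting reads, and estimates < 0.5 were set to 0.5.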
row,Variant,yeast fitness
1,GUUCCGUUGGCGUAGUGGUAACGCGUCUGCCUCCUAAGGAGAAGACUGUGGGUUCGAGUCCCGUACGGAACG,0.606
2,GUUCCGUUGGCGUAGUGGUAACGCGUAUCCAUCCUAAGGAGAAGACUGCGGGUUCGCGUCCCGUACGGAACG,≤ 0.5
3,GUUCCGUUGGCGUAGUGGUAACGCGUCUCGCUCCUACGGAGAAGACUGUGGGUUCGAGUCCCAUACGGAACG,≤ 0.5
4,GUUCCGUUGGCGUAGUGGUAACGCGUCUCCCUCCUAAGGAGAAGACUGCGGGUUCGAGUCCCGUACGGAUCG,1.03
5,GUUCCGUUGGCGUAGUGGUAACGGGUCUCCCUCCUAAGGAGAAGACUGCGGGUUCGAGUCCCGUAGGGAACG,≤ 0.5
6,GUUCCGUUGGCGUAGUGGUAACGCGUCUACCUCCUAAGAAGAAGACUGCGGGUUCGAGUCCCGUACGGAACG,0.572
7,GUUCCGUUGGCGUAGUGGUAACGCGUCUCACUCCUAAGGAGAAGACUGGGGGUUUGAGUCCCGUACGGAACG,≤ 0.5
8,GUUCCGUUGGCGUAGUGGUAACGCGUCUCCCUCCUAAGGAGAAGACUGCGGGUUCGUGUCCCGUACGGAACG,0.636
9,GUUCCGUUGGCGUAGUGGUAACGCGUUUCCCUCCUAAGGAGAAGACUGCGGGUUCGAGUCCGGUACGGAACG,0.627
10,GUUCCGUUGGCGUAGUGGUAACGCGUCUGCAUCCUAGGGAGAAGACUGCGGGUUCGAGUCCCGUACGGAACG,≤ 0.5
11,GUUCCGUUGGCGUAGUGGUAAGGCGUCUCCCUCCUUAGGGGAAGACUGCGGGUUCGAGUCCCGUACGGUACG,≤ 0.5
12,GUUCCGUUGGCGUAGUGGUAACGCGUCUCCCUCCUAAGGAGAAGUCUACGGGUUCAAGUCCCGUACGGAACG,0.717
13,GUUCCGUUGGCGUAGUGGUAACGCGUCUCGCUCCUACGGAGAAGACUGCGGGUUCGAGUCCCGUACGGAACG,≤ 0.5
14,GUUCCGUUGGCGUAGUGGUAACGCGUGUCCCUCCUAAGGAGGAGACUGCGGGUUCGAGUCCCAUACGGAACG,≤ 0.5
15,GUUCCGUUGGCGUAGUGGUAACGCGUAUCCCUCCUAAGGAGAAAACUGCGGGUUCGAGUCCUGUUCGGAACG,≤ 0.5
16,GUUCCGUUGGCGUAGUGGUAACGCGUCUCCCUCCUAAGGAGAAGUCUGCGGGUUCGAGUCGCGUACGGAACG,0.6
17,GUUCCGUUGGCGUAGUGGUAACGCGUCUGCCUCGUAAGGAGAAGACUGCGGGUUCGAGUCCCGCACGGAACG,≤ 0.5
18,GUUCCGUUGGCGUAGUGGUAACGCGUCUCCCUCCUAAGGAGAAGACUGCGGGUUCGAGUCCCGUACGGUACG,1.04
19,GUUCCGUUGGCGUAGUGGUAACGCGUCUCCCUCCUAAGGAGAAGACUGCGGGUUCGAGUCCCGUACGGGACG,1.05
20,GUUCCGUUGGCGUAGUGGUAACGCGUCUCCCUCCUAAGGAGAAGUCUGCGGGUUCGCGUCCCGUACGGCACG,≤ 0.5
21,GUUCCGUUGGCGUAGUGGUAACGGGUCUCCCUCCUAAGGAGAAGACUCCGGGUUCGAGUCCCGUACGGAACG,≤ 0.5
22,GUUCCGUUGGCGUAGUGGUAACGUGUCUCCCUCCUAAGGAGAAGACUGCGGGUUCGAGUCCCGUACGGAACG,1.01
23,GUUCCGUUGGCGUAGUGGUAACGGGUCUCCCUCCUAAGGAGAAGACUGCGGGUUCGAGUCCCGUACGGAACG,0.586
24,GUUCCGUUGGCGUAGUGGUAACGAGUCUCCCUCCUAAGGAGAAGACUGCGGGUUCGAGUCCCGUACGGAACG,0.587
25,GUUCCGUUGGCGUAGUGGUAACGCGUCUCCCUCCUAAGGAGAAGACUGCGGGUUCGAGUCCCGUCCGGUACG,0.705

row,Variant,yeast fitness
1,GUUCCGUUGGCGUAGUGGUAACGAGUCUGCCUCCGAAGGACAAGACUGCGGGUUCGAGUCCUGAACGGAACG,≤ 0.5
2,GUUCCGUUGGCGUAGUGGUAACGCGUCUCGCUCCUACGGAGAAGACUGCGGGUUCGAGUCCCGUUGGGAACG,≤ 0.5
3,GUUCCGUUGGCGUAGUGGUAACGCGUCUCCCUCCUAAGGAGAAGACUGCGGGUUCGAGUCCCGUUCGGAACG,0.841
4,GUUCCGUUGGCGUAGUGGUAACGCGUCUCCCUCCUAAGGAGAAGACUGCGGGUUCGAGUCCCGUGCGGAACG,0.962
5,GUUCCGUUGGCGUAGUGGUAACGCGUCUACCUCCUAAGAAGAAGACUGUGGGUUCGAGUCCCGUACGGAACG,≤ 0.5
6,GUUCCGUUGGCGUAGUGGUAAAGCGUCUUCCUCCUAAGGAGAAGACUGCGGGUCCGAGUCCCGUACGGAACG,≤ 0.5
7,GUUCCGUUGGCGUAGUGGUAACGCGUCUGCCUCCUAAGGAGAAGAUUGCGGGUUCGAGUCCCGUACGGAACG,0.52
8,GUUCCGUUGGCGUAGUGGUAAUGCGUCUCCCUCCUUAGGAGAAGACUGCGGGUUCGAGUACCGUACGGAACG,0.589
9,GUUCCGUUGGCGUAGUGGUAACGGGUCUUCCUCGCAAGGAGAAGAGUGCGGGUUCGAGUCCCGUACGGAACG,0.618
10,GUUCCGUUGGCGUAGUGGUAACGGGUCUCCCUCCUAAGGAGAAGACUGCGGGUUCGAGUCCCGUCCGGAACG,≤ 0.5
11,GUUCCGUUGGCGUAGUGGUAACGCGUCUGCCUCCUAAGGAGAAGACUGCGGGUUCGAGUCCCGUACGGAACG,0.635
12,GUUCCGUUGGCGUAGUGGUAACGCGUCUACCUCCUAAGGAGAAGACUGCGGGUUCGAGUCCCGUACGGAACG,0.558
13,GUUCCGUUGGCGUAGUGGUAACGGGUCUCCCUCCUAGGGAGAAGACUGCGGGUUCGAGUCCCGUACGGAACG,≤ 0.5
14,GUUCCGUUGGCGUAGUGGUAACGCGUCUACCUCCUAGGGAGAAGACUGCGGGUUCGAGUCCCGUACGGAACG,≤ 0.5
15,GUUCCGUUGGCGUAGUGGUAACGGGUCUCCCACCUAAGGAAAAGACUGCGGGUUCGAGUCCCGUACGGAACG,≤ 0.5
16,GUUCCGUUGGCGUAGUGGUAACGCGUUUUCCUCCUACGGAGAAGACUGCGGGUUCGAGUUCCGUACGGCACG,≤ 0.5
17,GUUCCGUUGGCGUAGUGGUAACGGGACUCCCUCCUAAGGAGAAGACUGCGGAUUCGAGUCCCGUACGCAACG,0.717
18,GUUCCGUUGGCGUAGUGGUAACGCGUAUCCCUCCUAAGGAGAAGAUUGCGGGUUCGAGUCCCGUACGGAACG,0.627
19,GUUCCGUUGGCGUAGUGGUAACGUGUCUUGCUCCGAAGGAGAAGACUGCGGGUUCGAGUCCCGUAUGGAACG,≤ 0.5
20,GUUCCGUUGGCGUAGUGGUAACGCGUCUCCCUCCUAAGGAGAAGUCUGCGGGUUCGAGUCCCGUACGGAGCG,0.617
21,GUUCCGUUGGCGUAGUGGUAACGCGUCUCGCUCCUAAGGAGAAGACUGCGGGUUCGAGUCCCGUACGGAACG,0.631
22,GUUCCGUUGGCGUAGUGGUAACGCGUCUCACUCCUAAGGAGAAGACUGCGGGUUCGAGUCCCGUACGGAACG,0.807
23,GUUCCGUUGGCGUAGUGGUAACGGGUCUUCCUCGCAAGGAGAAGACUGUGGGUUCGAGUCCUGUACGGAACG,≤ 0.5
24,GUUCCGUUGGCGUAGUGGUAACGCGUUUCCCUCCUAAGGAGAAGACUGCGGGUUCGAGUCCCGUGCGGAACG,0.748
25,GUUCCGUUGGCGUAGUGGUAACGCGUCUACCUCCUAAGGAGAAGACUGCGGGUUCGAGUCACGUAGGGAACG,0.535

row,Variant,yeast fitness
1,GUUCCGUUGGCGUAGUGGUAACGCGUCUCCCUCCUAAGGAGAAGUCUGUGGGUUCGAGUGCCGUACGGAACG,≤ 0.5
2,GUUCCGUUGGCGUAGUGGUAACGCGUCUACCUCGUAAGGAGAAGACUGCGGGUUCGAGACCUGUACGGAACG,≤ 0.5
3,GUUCCGUUGGCGUAGUGGUAACGCGUGUCCCUCCUAAGGAGAGGACUGCGGGUUCGAGACCCGUACGGAACG,≤ 0.5
4,GUUCCGUUGGCGUAGUGGUAACGCGUCUGCCUCCUAAGGAGAAGACUGCGGAUUCGAGUCCCGUAUGGAACG,0.671
5,GUUCCGUUGGCGUAGUGGUAACGCGUUUCCCUCCUAAGGAGAAAACUGCGGGUUCCAGUCCCGUACGGAACG,≤ 0.5
6,GUUCCGUUGGCGUAGUGGUAACGCGUUUCCCUCCUAAGGAGAAGACUGCGGGUUCGAGUCCCGUACGGUACG,0.808
7,GUUCCGUUGGCGUAGUGGUAACGCGUCUACCUCCUAAGAAGAAGAUUGCGGGUUCGAGUCCCGUACGGAACG,≤ 0.5
8,GUUCCGUUGGCGUAGUGGUAACGCGUCUACCUCCUAAGGAGAAGACUGCGGGUUCGCGUCCCGUACGGAACG,≤ 0.5
9,GUUCCGUUGGCGUAGUGGUAAUGCGUCUCCCUCCUUAGGAGAAGACUGCGGGUUCGAGUCCUGUACGGAACG,≤ 0.5
10,GUUCCGUUGGCGUAGUGGUAAUGCGUCUCCCUCCUAAGGAGAAGACUGCGGGUUCGAGUCCCGUACGGACCG,0.594
11,GUUCCGUUGGCGUAGUGGUAACGCGUCUCCCUCCUAAGGAGAAGACUGCGGGUUCGUGUCCCGUACGUAACG,≤ 0.5
12,GUUCCGUUGGCGUAGUGGUAACGCGUAUCCCUCCUAAGGAGAAGACUGUGGGUUGGAGUCCCGUACGGAACG,≤ 0.5
13,GUUCCGUUGGCGUAGUGGUAAUGCGUCUCCCUCCUAAGGAGAAGACUGCGGGUUCGAGUCCCGUACGCAACG,≤ 0.5
14,GUUCCGUUGGCGUAGUGGUAACGCGUCUGCCUCGUAAGGAGAAGACUGCGGGUUCGAGUCCCGUAGGGAACG,≤ 0.5
15,GUUCCGUUGGCGUAGUGGUAAGCCGUCUCCCUCCUAAGGAGACGACUGCCGGUUCGAGUCCCGUACGGAUCG,≤ 0.5
16,GUUCCGUUGGCGUAGUGGUAACGCGUCUCACUCCUAAGGAGAAGACUGCGGGUUCGAGCCCUGUACGUAACG,≤ 0.5
17,GUUCCGUUGGCGUAGUGGUAACGCGUCUACCUCCUAAGGAGAAGACUGCGGGUUCGAAUCCCGUACGGAACG,0.57
18,GUUCCGUUGGCGUAGUGGUAACGCGUUUCCCUCCUAAGGAGAAGACUGCGGGUUCGAGUCCCGUACGGAACG,0.939
19,GUUCCGUUGGCGUAGUGGUAACGCGUGUCCCUCCUAAGGAGAAGACUGCGGGUUCGAGUCCCGUACGGAACG,0.564
20,GUUCCGUUGGCGUAGUGGUAACGAGUCUCCCUCCUAAGGAGAAGACUGCGGGUGCGAGUCCCGUCCGGAACG,≤ 0.5
21,GUUCCGUUGGCGUAGUGGUAACGCGUAUCCCUCCUAAGGAGAAGACUGCGCGUUCGAGUCCCGUACGGAACG,≤ 0.5
22,GUUCCGUUGGCGUAGUGGUAACGCGUUUCCCUCUUAAGGAGAAGACUGCGGGUUCGUGUCCAGUACGGAACG,0.563
23,GUUCCGUUGGCGUAGUGGUAACGCGUCUACCUCCUAAGGGGAAGACUACGGGUUCGAGUCCCGUACGGAACG,≤ 0.5
24,GUUCCGUUGGCGUAGUGGUAACGGGUCUUCCUCGCAAGGAGAAGAGUGCGGGUUCGAGUCCCGUGCGGAACG,≤ 0.5
25,GUUCCGUUGGCGUAGUGGUAACGCGUGUCCCUCCUAAGGAGAAGACUGCGGGUUUGAGUCCCGUACGGAACG,≤ 0.5

# Source: the RNAGym collection of RNA variant scans (doi:10.1126/science.aae0568)
